Assay outcomes as filed in PubChem BioAssay.
APP 5'UTR act: activates APP 5'UTR luciferase reporter | SH-SY5Y APP 5'UTR luciferase reporter, luminescence; zero percent = DMSO vehicle wells | activation, % at 2 µM | actives 1% (n = 190,000) | AID 1276;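 active = activation above a set limit, based on mean plus 3 SD of controls, cut at about 140% in these data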
STAT1 blocker: reduces IFN-gamma driven STAT1 reporter signal; NIH 3T3 STAT1-luciferase reporter, luminescence; AID 920; actives 0.35% (n = 200,000); inhibition, % at 5.5 µM;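 active = inhibition above a set limit, the mean inhibition across all tested compounds plus 3 SD, cut at about 34% in these data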;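 note: 0% = IFN-gamma with DMSO and 100% = IFN-gamma with 300 µM nifuroxazide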
NF-kB neuron act: compounds increasing NF-kB expression in human neuronal cells | NF-kB reporter expression; active compounds read high | fold change at 12.5 µM | actives 1.6% (n = 190,000) | AID 1239; in the data active = fold change above about 3.3
STAT3 inh-1: reduces IL-6 driven STAT3 reporter signal; actives 0.89% (n = 190,000); AID 862; U3A cells, IL-6 STAT3-luciferase reporter, luminescence; host cell line lacks STAT1; inhibition, % at 5.5 µM;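 active = inhibition above the mean inhibition across all screened compounds plus 3 SD, cut at about 44% in these data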;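 note: 0% = DMSO only wells and 100% = 100 µM nifuroxazide control wells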
STAT3 activator: activators of IL-6 induced STAT3 signaling; activation (% of control), % at 5.6 µM; actives 0.91% (n = 190,000); U3A cells, IL-6 STAT3-luciferase reporter, luminescence; 100% = signal with IL-6 EC80 alone; AID 871;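 active = activation above the screen-wide mean of compound activation plus 3 SD, cut at about 130% in these data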;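 note: 0% = background luminescence of wells with medium and substrate only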
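Material: STAT3-luciferase reporter U3A cells; Probe or stimulus: IL-6 (33 ng/mL); Incubation: compound pre-incubation 1 h before IL-6, then 6 h stimulation at 37 °C; Technique: luminescence from STAT3-driven luciferase reporter; Evaluation: % activation versus median of IL-6-stimulated wells; Controls: IL-6-only high control.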
STAT1 activator: activators of IFN-gamma induced STAT1 signaling | NIH 3T3 STAT1-luciferase reporter, luminescence; 100% = IFN-gamma alone, no compound | activation (% of control), % at 5.5 µM | actives 2.6% (n = 200,000);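 active = activation above the screen-wide mean activation plus 3 SD, cut at about 130% in these data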;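 note: raw ratio to IFN-gamma control signal so 100% means no change and 0% no light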
STAT3 inh-2: STAT3 inhibition, confirmation assay | shares compounds with STAT3 inh-1 | U3A cells, IL-6 STAT3 luciferase reporter, luminescence; cell line lacks STAT1 | inhibition, % at 5.7 µM | actives 45% (n = 1,200) | AID 1265;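 active = inhibition above the hit cutoff computed for the primary STAT3 screen, cut at about 44% in these data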;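 note: 0% = IL-6 plus DMSO and 100% = IL-6 plus nifuroxazide control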
NFkB inh 2: counter-screen for STAT3 inhibitors: NF-kappaB inhibition. inhibition, % at 5.7 µM. AID 1308. shares compounds with STAT3 inh-1. actives 36% (n = 1,200). HEK293T NF-kB luciferase reporter, TNF-alpha induced;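 active = inhibition above the mean of solvent-only control wells plus 3 SD, cutoff set per campaign, cut at about 13% in these data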;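 note: 0% = TNF-alpha with DMSO and 100% = TNF-alpha with MG high control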
STAT1 inh STAT3c: STAT1 inhibition in STAT3 inhibitor counter-screen. shares compounds with STAT3 inh-1. NIH 3T3 STAT1-luciferase reporter, IFN-gamma induced, luminescence. inhibition, % at 5.7 µM. actives 27% (n = 1,200);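 active = inhibition above the mean plus 3 SD of solvent-only control wells, limit set per screening run, cut at about 16% in these data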;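 note: 0% = DMSO with IFN-gamma and 100% = nifuroxazide control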
* = called active by the depositor; nt = not tested or not shown. A selection: hits, their analogues and other compounds. The true share with any hit is near 4.9%.

SMILES | APP 5'UTR act | STAT1 blocker | NF-kB neuron act | STAT3 inh-1 | STAT3 activator | STAT1 activator | STAT3 inh-2 | NFkB inh 2 | STAT1 inh STAT3c
Cn1c(=O)oc2cc(S(=O)(=O)N3CCCC(C(=O)N4CC=C(c5ccccc5)CC4)C3)ccc21 (stereo not drawn) | -10 | 23 | 0.55 | 56* | 58 | 79 | 44* | 6 | 12
N/C(=N\N=C\c1cccc(O)c1)c1nonc1N | 155* | -7 | 8.7* | 63* | 49 | 105 | 27 | -6 | -2
CC1=C(C(=O)Nc2ccccc2)C(c2coc3ccccc3c2=O)C2=C(CCCC2=O)N1 (stereo not drawn) | 33 | -6 | 0.86 | -22 | 122 | 106 | nt | nt | nt
COc1ncnc2c1cnn2-c1ccccc1 | 17 | -7 | 1.4 | 12 | 90 | 106 | nt | nt | nt
O=C(c1cccs1)c1ccc(-c2cccs2)s1 | 158* | 25 | 5.3* | 61* | 54 | 77 | 21 | -8 | -77
COc1cccc(Cn2cc(N)cn2)c1 | -2 | -6 | 1.1 | 7 | 101 | 106 | nt | nt | nt
CCc1c(C)c2ccc(OCC(=O)OC(C)C)c(C)c2oc1=O | -5 | 7 | 0.92 | 56* | 54 | 94 | 48* | 2 | 7
O=C(Nc1nc2c(s1)CCCC2)C1COc2ccccc2O1 (stereo not drawn) | 147* | 20 | 1.9 | 73* | 43 | 82 | 34 | -8 | -104
COc1ccc(CN2CCN(C(=O)c3ccc4nc(N5CCOCC5)sc4c3)CC2)c(OC)c1OC | -1 | 8 | 1.3 | 3 | 99 | 91 | nt | nt | nt
O=C(Nc1nonc1NC(=O)c1cccs1)c1cccs1 | -18 | 11 | 0.93 | 44* | 66 | 91 | 47* | 13* | 7
CCOC(=O)C1CCCCN1C(=O)CCc1c(C)nc2cc(-c3ccccc3)nn2c1C (stereo not drawn) | -52 | 3 | 0.48 | 49* | 65 | 98 | 28 | 5 | -14
O=C(Nc1ccccn1)c1onc2c1CCCC2 | 150* | -3 | 1.1 | 69* | 42 | 103 | 53* | 16* | -12
O=[N+]([O-])c1ccc(N2CCN(c3ccc(Cl)nn3)CC2)cc1NC1CC1 | -2 | 9 | nt | 16 | 88 | 91 | nt | nt | nt
CCN(CC)c1nc(OCCNC(=O)Nc2ccccc2)nc(N(CC)CC)n1 | -13 | 1 | 0.93 | 12 | 90 | 99 | nt | nt | nt
Cc1cc(C)n(C(C[N+](=O)[O-])c2ccc(Cl)cc2)n1 (stereo not drawn) | -3 | -4 | 1.2 | 5 | 101 | 103 | nt | nt | nt
COc1ccccc1-c1cc(C(F)(F)F)nc(S(=O)(=O)CCCC(=O)NCc2ccc(F)cc2)n1 | -24 | 32 | 1 | 13 | 92 | 69 | nt | nt | nt
Cn1c(=O)oc2cc(S(=O)(=O)N3CCCC(C(=O)NC4CCCc5ccccc54)C3)ccc21 (stereo not drawn) | -10 | 12 | 1.4 | 81* | 37 | 89 | 75* | 34* | -6
O=C(O)c1cc2c(ccc3ccccc32)o1 | 11 | -7 | 1.3 | 3 | 106 | 107 | nt | nt | nt
CCSC1=NCCN1C(=O)C(C)(C)Oc1ccc(Cl)cc1 | 30 | 8 | 0.84 | 4 | 99 | 93 | nt | nt | nt
Cc1ccsc1C(=O)Nc1ccc2c(c1)OCCO2 | 127 | -28 | 6.2* | 55* | 54 | 125 | 14 | -17 | -77
O=C(c1ccoc1)N1CCC(CO)(CCc2ccccc2)CC1 | 7 | -13 | 1.1 | 3 | 101 | 111 | nt | nt | nt
COC(=O)c1cn(CC(=O)Nc2ccc(F)cc2)c2ccccc12 | -1 | 12 | 1.2 | -13 | 112 | 89 | nt | nt | nt
O=C(CN1CCCCCCC1)N/N=C/c1ccc(F)c(F)c1 | 14 | -1 | 1.1 | 11 | 92 | 101 | nt | nt | nt
COc1ccc(N2C(=O)[C@@H]3[C@H](C2=O)[C@H]2c4ccccc4C=CN2[C@@H]3C(C)=O)cc1 | -4 | -1 | 1.1 | -21 | 122 | 101 | nt | nt | nt
